Assay results taken from ChEMBL document CHEMBL3751740, “New MKLP-2 inhibitors in the paprotrain series: Design, synthesis and biological evaluations” (Bioorg Med Chem, 2016).

Columns and labels:
[1] = target: T1, Kinesin-like protein KIF11 (Homo sapiens) (UniProt P52732); assay: Inhibition of porcine brain microtubule-stimulated human recombinant GST-tagged Eg5 ATPase activity at 15 uM by microplate reader in presence of Mg2+ ATP relative to control
T1 sequence (whole entry): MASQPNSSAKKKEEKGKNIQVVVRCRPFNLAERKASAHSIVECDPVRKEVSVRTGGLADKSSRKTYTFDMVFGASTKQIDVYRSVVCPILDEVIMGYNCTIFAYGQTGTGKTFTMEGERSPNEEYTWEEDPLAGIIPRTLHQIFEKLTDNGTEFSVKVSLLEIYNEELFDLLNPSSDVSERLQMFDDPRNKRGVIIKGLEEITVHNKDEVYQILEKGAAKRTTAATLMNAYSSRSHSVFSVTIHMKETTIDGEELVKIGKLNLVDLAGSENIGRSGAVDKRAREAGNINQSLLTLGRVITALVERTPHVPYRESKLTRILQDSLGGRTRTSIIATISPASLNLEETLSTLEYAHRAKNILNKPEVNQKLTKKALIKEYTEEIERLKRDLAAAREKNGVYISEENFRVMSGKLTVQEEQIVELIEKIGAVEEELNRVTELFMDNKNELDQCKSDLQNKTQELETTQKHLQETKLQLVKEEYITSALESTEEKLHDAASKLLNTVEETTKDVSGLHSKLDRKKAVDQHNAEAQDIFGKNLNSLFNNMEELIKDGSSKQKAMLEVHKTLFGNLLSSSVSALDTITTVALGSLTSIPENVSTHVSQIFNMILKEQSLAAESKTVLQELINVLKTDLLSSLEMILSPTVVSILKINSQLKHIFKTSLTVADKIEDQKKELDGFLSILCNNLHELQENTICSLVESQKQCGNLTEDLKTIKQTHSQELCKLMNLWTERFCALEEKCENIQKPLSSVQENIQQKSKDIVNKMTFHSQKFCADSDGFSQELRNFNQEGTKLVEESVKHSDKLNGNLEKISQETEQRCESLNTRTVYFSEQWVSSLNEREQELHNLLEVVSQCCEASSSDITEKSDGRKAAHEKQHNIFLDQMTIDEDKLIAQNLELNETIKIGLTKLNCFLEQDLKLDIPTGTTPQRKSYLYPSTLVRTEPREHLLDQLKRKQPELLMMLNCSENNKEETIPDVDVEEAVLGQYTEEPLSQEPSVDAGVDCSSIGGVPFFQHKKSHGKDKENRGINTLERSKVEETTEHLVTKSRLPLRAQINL
Summary of the method: (§1)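 Each kinesin motor domain was tested against MT-stimulated ATPase at 22 °C in triplicate, with compounds at 15 µM. Buffer was 7.5 mM PIPES-NaOH pH 7.0 with MgCl2, Taxol, ELIPA reagents and 1.25 mg/mL MTs. Reactions were started with 1 mM Mg2+ATP and read kinetically at 360 nm. Monastrol and AMP-PNP (1 mM) were the controls.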

[2] = target: T2, Kinesin-1 heavy chain (Homo sapiens) (UniProt P33176); assay: Inhibition of porcine brain microtubule-stimulated human recombinant GST-tagged Kif5B ATPase activity at 15 uM by microplate reader in presence of Mg2+ ATP relative to control; summary of the method: as §1
T2 sequence (whole entry): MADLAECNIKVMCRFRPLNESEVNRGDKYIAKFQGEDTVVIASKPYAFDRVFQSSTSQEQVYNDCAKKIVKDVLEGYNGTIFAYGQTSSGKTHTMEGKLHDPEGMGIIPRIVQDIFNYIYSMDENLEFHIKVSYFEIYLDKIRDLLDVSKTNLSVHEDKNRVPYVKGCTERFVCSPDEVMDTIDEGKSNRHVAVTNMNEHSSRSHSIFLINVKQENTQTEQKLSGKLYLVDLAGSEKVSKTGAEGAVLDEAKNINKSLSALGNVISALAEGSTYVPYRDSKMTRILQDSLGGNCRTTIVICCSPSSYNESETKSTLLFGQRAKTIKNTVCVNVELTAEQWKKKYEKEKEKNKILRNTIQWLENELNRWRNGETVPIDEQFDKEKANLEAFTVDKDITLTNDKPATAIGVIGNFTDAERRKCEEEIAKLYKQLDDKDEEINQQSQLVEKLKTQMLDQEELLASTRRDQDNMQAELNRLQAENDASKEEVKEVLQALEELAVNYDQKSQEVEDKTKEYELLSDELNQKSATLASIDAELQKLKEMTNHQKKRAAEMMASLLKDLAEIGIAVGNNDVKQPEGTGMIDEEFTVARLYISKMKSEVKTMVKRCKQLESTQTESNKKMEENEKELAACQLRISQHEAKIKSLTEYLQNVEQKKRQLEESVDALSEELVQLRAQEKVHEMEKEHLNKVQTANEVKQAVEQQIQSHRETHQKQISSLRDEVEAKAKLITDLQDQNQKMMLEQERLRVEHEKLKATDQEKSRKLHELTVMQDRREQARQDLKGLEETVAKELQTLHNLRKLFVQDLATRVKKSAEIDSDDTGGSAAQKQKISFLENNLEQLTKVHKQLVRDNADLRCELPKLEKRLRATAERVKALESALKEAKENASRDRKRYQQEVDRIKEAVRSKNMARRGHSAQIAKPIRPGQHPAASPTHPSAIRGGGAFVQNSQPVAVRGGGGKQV

Row | SMILES | inhibition [1] [%] | inhibition [2] [%]
1 | CCOC(=O)C1=C(C)NC(=S)NC1c1cccc(O)c1 (configuration not stated) | > 30 | < 20
2 | N#C/C(=C\c1cccnc1)c1c[nH]c2ccc(OCc3ccccc3)cc12 | < 20 | < 20
3 | COc1ccc2[nH]cc(/C(C#N)=C/c3cccnc3)c2c1 | < 20 | < 20

Results, then the compound that gave them:

Row | inhibition [1] [%] | inhibition [2] [%] | SMILES
4 | < 20 | < 20 | COc1cccc2[nH]cc(/C(C#N)=C/c3cccnc3)c12
5 | < 20 | < 20 | N#C/C(=C\c1ccc2c(c1)OCO2)c1c[nH]c2ccccc12
6 | < 20 | < 20 | COc1ccc2c(/C(C#N)=C/c3cccnc3)c[nH]c2c1
